Screens as filed in PubChem.
MrgX1 antag: antagonists of human MrgX1 receptor; AID 588676; MRGX1-HEK293 calcium flux, Fluo-4, BAM8-22 antagonism; stronger effect = lower value; B-score at 10 µM; actives 1.3% (n = 310,000); Q96LB2;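 active = calcium-response B-score plate-corrected more than 3 library SD below zero, starting fluorescence within 5 deviations, no agonist response on first addition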;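 note: peak minus trough fluorescence over baseline after final BAM8-22 challenge near maximal dose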
Target sequence (Q96LB2 whole entry, looked up): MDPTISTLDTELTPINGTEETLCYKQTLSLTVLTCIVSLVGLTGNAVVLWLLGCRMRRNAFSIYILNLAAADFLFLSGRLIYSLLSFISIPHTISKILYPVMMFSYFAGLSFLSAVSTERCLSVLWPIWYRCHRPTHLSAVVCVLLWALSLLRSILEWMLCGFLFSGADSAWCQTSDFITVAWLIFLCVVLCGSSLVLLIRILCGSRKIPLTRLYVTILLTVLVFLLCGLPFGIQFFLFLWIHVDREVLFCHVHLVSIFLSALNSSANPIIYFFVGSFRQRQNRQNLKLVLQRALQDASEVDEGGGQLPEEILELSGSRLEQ
MrgX1 PAM: allosterically activates human MrgX1 receptor signaling. Q96LB2. MrgX1-HEK293, Fluo-4 calcium flux, FDSS; stronger effect = higher value. B-score at 10 µM. actives 0.63% (n = 310,000);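 active = plate-corrected calcium response at least 3 library SD above typical, normal starting fluorescence, not activating the receptor alone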;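 note: compound read alongside a low EC10 to EC30 dose of BAM8-22 agonist; peak minus trough fluorescence over baseline measured at the second addition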
MrgX1 agonist: human MrgX1 receptor agonism, primary screen; actives 0.44% (n = 310,000); MrgX1-HEK293 cells, Fluo-4 calcium fluorescence, agonist mode; stronger effect = higher value; B-score at 10 µM;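 active = calcium response B-score plate-corrected fluorescence ratio at least 3 library SD, with starting fluorescence B-score inside 5 SD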
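Test system: Stable human MrgX1 HEK293 cell line | Schedule: Overnight plating before 1 h dye loading | Read-out basis: Baseline-normalised fluorescence change ratio, B-scored | Detection: Kinetic calcium dye fluorescence, Fluo-4 NW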
RGS4 act: RGS4 potentiation or activation; HEK293 M3R/inducible RGS4, carbachol calcium flux Fluo4; stronger effect = lower value; B-score at 10 µM; actives 0.92% (n = 310,000); AID 463111;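 active = B-score of the integrated calcium signal more than 4 SD below the library mean, with starting fluorescence not abnormally high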;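 note: negative B-score means reduced calcium response which marks RGS4 activation or potentiation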
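Reagent: ECmax carbachol challenge; Test system: M3R-expressing HEK293 line, RGS4 induced by doxycycline; Schedule: overnight RGS4 induction, 30 min dye load 37 °C, 20 min compound RT; Detection: calcium dye Fluo4 fluorescence; Read-out: Agonist-evoked peak-minus-minimum fluorescence over baseline, integrated ratio, B score.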
RGS4 block: inhibitors of human RGS4; B-score at 10 µM; actives 0.45% (n = 310,000); HEK293 M3R/RGS4 inducible, Fluo-4 calcium flux; stronger effect = higher value; triggered by carbachol at its EC20; P49798; AID 463165;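 active = B-score, a plate-corrected calcium signal, over three deviations above library mean, with baseline fluorescence within five deviations of library mean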;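 note: RGS4 expression induced by doxycycline in cells with stable M3 receptor; B-score is computed from the integrated fluorescence ratio over baseline after carbachol; higher B-score means a larger calcium signal and so more RGS4 inhibition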
Target sequence (P49798 whole entry, looked up): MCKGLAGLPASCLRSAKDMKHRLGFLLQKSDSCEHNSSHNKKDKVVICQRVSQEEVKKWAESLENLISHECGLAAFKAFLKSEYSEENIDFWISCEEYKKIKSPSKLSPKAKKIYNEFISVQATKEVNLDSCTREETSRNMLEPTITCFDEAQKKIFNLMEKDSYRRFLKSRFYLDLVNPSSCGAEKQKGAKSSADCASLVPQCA
MrgX1 antag conf: confirmation of human MrgX1 receptor antagonists. AID 602420. remaining BAM8-22 calcium response % of control (stronger effect = lower value), % at 10 µM. MrgX1-HEK293, BAM8-22 calcium flux, Fluo-4; stronger effect = lower value. actives 19% (n = 2,300). shares compounds with MrgX1 antag;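 active = remaining agonist calcium response no higher than 100% minus 3 SD of agonist-only control wells, with starting fluorescence near control levels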;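 note: agonist BAM8-22 given at a near maximal EC90 to ECmax level; peak minus minimum fluorescence divided by baseline after agonist addition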
HEK293 Ca flux: counter-screen for MrgX1 antagonists: effect in parental HEK293 cells. fluorescence ratio F(max-min)/F0 at 10 µM. AID 624111. actives 2% (n = 4,000). shares compounds with MrgX1 antag. Fluo-4 calcium fluorescence, FDSS;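 active = duplicate-averaged calcium fluorescence ratio at least three times the standard deviation of buffer wells, a nonspecific response in parental cells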
HEK293 Ca counter: MrgX1 allosteric activator counter-screen hit in parental HEK293 cells; fluorescence ratio F(max-min)/F0 at 10 µM; parental HEK293 calcium flux, Fluo-4 fluorescence ratio; stronger effect = higher value; shares compounds with MrgX1 antag; AID 624114; actives 0.4% (n = 4,000);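 active = calcium fluorescence ratio, averaged over duplicates, at least 3 SD of the buffer-well ratio, meaning a nonspecific response in receptor-free cells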;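 note: untransfected parental HEK293 lacking MrgX1 used as counterscreen for MrgX1 allosteric activators; fluorescence change taken during the second addition on a kinetic imager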
HEK293 Ca cntr2: counter-screen for MrgX1 activators: effect in parental HEK293 cells; shares compounds with MrgX1 antag; Fluo-4 calcium fluorescence (FDSS); stronger effect = higher value; fluorescence ratio F(max-min)/F0 at 10 µM; actives 8.7% (n = 4,000);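 active = calcium fluorescence ratio at least three times the spread of buffer wells, meaning a non-specific response in parental cells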
Numbers stand for hits; . = inactive; / = no result shown. Compounds with a hit are over-represented: about 3.5% of the library has one in this group of screens.

SMILES	MrgX1 antag	MrgX1 PAM	MrgX1 agonist	RGS4 act	RGS4 block	MrgX1 antag conf	HEK293 Ca flux	HEK293 Ca counter	HEK293 Ca cntr2
Cc1cc(OCC(=O)NCC(c2cccs2)N2CCOCC2)ccc1C(C)C (stereo not drawn)	.	.	.	.	.	/	/	/	/
CC(C)c1ccc(NC2CCCN(C(=O)c3cnsn3)C2)cc1 (stereo not drawn)	-6.8	.	.	.	.	.	.	.	.
CCOc1ccc(-c2nnn(CC(=O)c3cc(OC)ccc3OC)n2)cc1	-4.7	.	.	.	.	81%	.	.	.
CCOc1cc2[nH]c(=O)n(CCCC(=O)NCc3ccco3)c(=O)c2cc1OCC	.	.	.	.	.	/	/	/	/
Oc1ccccc1NCC(O)Cn1ccc2ccccc21 (stereo not drawn)	-5.3	.	.	.	.	.	.	.	.
Cc1ccc(NCc2ccccc2F)cc1	-5.87	.	.	.	.	.	.	.	.
Cc1ccc(-n2c(-c3ccncc3)nnc2-c2cccs2)cc1	-5.66	.	.	.	.	.	.	.	.
O=c1[nH]cnc(O)c1C(c1ccc([N+](=O)[O-])cc1)c1c(O)nc[nH]c1=O	.	.	.	.	.	/	/	/	/
O=C(CSc1nnnn1-c1cccnc1)Nc1ccccc1F	.	.	.	.	.	/	/	/	/
COc1ccc(/C(C)=N/NC(=O)C(NC(=O)c2ccccc2)c2n[nH]c(=O)c3ccccc23)c(OC)c1 (stereo not drawn)	.	.	.	.	.	/	/	/	/
COc1ccc(NS(=O)(=O)c2cc3c(cc2C)NC(=O)CO3)c(OC)c1	-4.91	.	.	.	.	.	.	.	.
O=C(CN1C(=O)CSc2ccc(S(=O)(=O)N3CCOCC3)cc21)NCc1ccc(Cl)cc1	.	.	.	.	.	/	/	/	/
COC1=C(Nc2ccc(O)cc2)C(=O)c2ccccc2C1=O	.	.	.	.	.	/	/	/	/
CC(C)C(=O)Nc1cccc(-c2nc3ncccc3o2)c1	.	.	.	.	.	/	/	/	/
Cc1ccccc1OCC(=O)Nc1ccc(C(=O)Nc2ccccc2C(=O)O)cc1	.	.	.	.	.	/	/	/	/
[O-][n+]1c2ccccc2c2n1CCCN=C2c1ccc(Cl)cc1	.	.	.	.	.	/	/	/	/
COc1ccc(S(=O)(=O)NC(N)=NCCc2ccc(OC)c(OC)c2)cc1	-7.38	.	.	.	.	.	.	.	.
O=C(O)c1ccc(N2CCCCC2)cc1	-6.4	.	.	.	.	.	.	.	.
Cc1ccc(NC(=O)c2cc3cc(OC(F)(F)F)ccc3[nH]2)cc1	.	.	.	.	.	/	/	/	/
CC12CS(=O)(=O)CC1SC(=S)N2Cc1ccccc1 (stereo not drawn)	.	.	.	.	.	/	/	/	/
COc1ccc(OC)c2sc(NC(=O)CCSc3ccccc3)nc12	-8.84	.	.	.	.	.	.	.	.
CCOC(=O)C1CCN(c2ncnc3c2cnn3-c2ccc(Cl)cc2)CC1	.	.	.	.	.	/	/	/	/
CCOC(=O)COc1ccc2c(c1)C(=O)CC1(CCCCC1)O2	-7.59	.	.	.	.	.	.	.	.
Cc1cccc(N(C)S(=O)(=O)c2cccc3nsnc23)c1	-5.02	.	.	.	.	.	.	.	.
O=C(CSc1nnc(-c2ccc(O)cc2)o1)Nc1ccccc1Br	.	.	.	.	.	/	/	/	/
SMILES	MrgX1 antag	MrgX1 PAM	MrgX1 agonist	RGS4 act	RGS4 block	MrgX1 antag conf	HEK293 Ca flux	HEK293 Ca counter	HEK293 Ca cntr2
O=C(NC(=S)Nc1ccccc1)c1ccc(-c2ccccc2)cc1	.	.	.	.	.	/	/	/	/
CCN(CCCNC(=O)CNC(=O)c1nn(-c2ccc(OC)cc2OC)c(=O)c2ccccc12)c1cccc(C)c1	.	.	.	.	.	/	/	/	/
CC(C)Oc1ccc(C(=O)N2CCCc3ccccc32)cc1	-6.27	.	.	.	.	.	.	.	.
CCOc1cc(N2CCOCC2)c(OCC)cc1NC(=O)COC(=O)CCOc1cc(C)ccc1C	.	.	.	.	.	/	/	/	/
Cc1ncoc1C(=O)N1CCCC(C(=O)c2cccc(OC(C)C)c2)C1 (stereo not drawn)	-6.08	.	.	.	.	.	.	.	.
COc1ccccc1C(C)NC(=O)c1ccccc1SCC(=O)N1CCCC1 (stereo not drawn)	.	.	.	.	.	/	/	/	/
Cc1ccc(S(=O)(=O)N(C)c2ccc(C(=O)N3CCN(Cc4ccc5c(c4)OCO5)CC3)cc2)cc1	-5.2	.	.	.	.	.	.	.	.
CC(C)(C)OC(=O)NCCCC[C@@H](C(=O)NCCCCCCCCCCC(=O)N1CCN(C(=O)OC(C)(C)C)CC1)n1cc(CCO)nn1	.	.	.	/	/	/	/	/	/
CC1(C)CC2CC(C)(CN2S(=O)(=O)c2ccc(C(=O)Nc3cccc(S(=O)(=O)N4CCOCC4)c3)cc2)C1 (stereo not drawn)	.	.	.	.	.	/	/	/	/
COc1cc2c(cc1OC)C(C)N(C(=O)CCc1c[nH]c3ccccc13)CC2 (stereo not drawn)	.	.	.	.	.	/	/	/	/
O=C(CSc1nnc(CNC(=O)c2cccs2)o1)NC1CCCCC1	-7.1	.	.	.	.	.	.	.	.
COc1ccc(C(O)P(=O)(OCC(C)C)c2ccc(N(C)C)cc2)c(OC)c1 (stereo not drawn)	.	.	.	.	.	/	/	/	/
COc1ccc(/C=C/c2nc3cc(-c4ccccc4)ccc3o2)cc1O	-4.55	.	.	.	.	.	.	.	.
CCN(CC#CCC1(O)c2ccccc2-c2ccccc21)CCO	.	.	.	.	.	/	/	/	/
C/C=C/c1ccc(Oc2nnnn2-c2ccc(C(=O)O)cc2)c(OC)c1	-4.6	.	.	.	.	.	.	.	.
Nc1nonc1-c1noc(CCCN2C(=O)c3ccccc3C2=O)n1	-6.55	.	.	.	.	.	.	.	.
CN(C)c1nc(C(=O)O)nc(N2CCOCC2)n1	.	.	.	.	.	/	/	/	/
CCCCNC(=O)C(=O)NCC1CCCN1S(=O)(=O)c1cccs1 (stereo not drawn)	.	.	.	.	.	/	/	/	/
Cc1cc(N=Nc2ccccc2C(=O)O)c(C)c(C)c1O	-6.9	.	.	.	.	.	.	.	.
